Compounds with a hit are over-represented: about 1.8% of the library has one in this group of screens.
APOBEC3G inh: inhibitors of human APOBEC3G DNA deaminase | inhibition, % at 20 µM | Q9HC16 | 0.28% of 330,000 active | recombinant A3G, ssDNA deamination FAM/TAMRA fluorescence | AID 493012;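 active = inhibition of at least 40% at 20 µM, with no more than 30% in the related APOBEC3A deaminase screen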;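 note: plate controls were DMSO wells with A3G for no effect and wells lacking A3G enzyme for full effect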
pCIP destab: lowers stability of the mouse p/CIP coactivator protein. F442A p/CIP-EGFP cells, EGFP fluorescence, 16 h. Q05BA5. 0.01% of 290,000 active. decrease of EGFP signal, % at 10 µM;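 active = EGFP signal decrease of at least 30% at 10 µM or well 3 SD below plate mean, unless failing retest; inactive = the rest, including hits failing retest or dose response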
TbMetRS inhib: Trypanosoma brucei MetRS inhibition | inhibition, % at 11.9 µM | AID 624268 | purified T. brucei MetRS, ATP depletion, Kinase-Glo luminescence | 0.4% of 360,000 active;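 active = inhibition above a per-plate cutoff of the control wells' mean inhibition plus 3 SD, cut at about 5.5% in these data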;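 note: 0% = DMSO wells median and 100% = median of wells with control inhibitor compound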
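System: purified T. brucei MetRS enzyme / Detection: Kinase-Glo luciferase luminescence reporting remaining unconsumed ATP / Medium: HEPES buffer with MgCl2, KCl, DTT, spermine, BSA, pyrophosphatase / Replication: singlicate, one well per compound / Evaluation: percent inhibition relative to median high and low control wells / Schedule: 2 h aminoacylation at 25 °C after 15 min preincubation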
APOBEC3A inh: human APOBEC3A DNA deaminase inhibition; recombinant A3A, FAM/TAMRA ssDNA deamination fluorescence; inhibition, % at 20 µM; P31941; 0.41% of 330,000 active;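 active = at least 40% inhibition at 20 µM here, with at most 30% in a related deaminase screen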;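 note: plate controls were A3A with DMSO for no effect and wells lacking A3A enzyme for full effect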
PHOSPHO1 inh: inhibitors of human PHOSPHO1 phosphatase | Q8TCT1 | recombinant PHOSPHO1, absorbance phosphatase assay | inhibition, % at 13.3 µM | 1.1% of 290,000 active; in the data active = inhibition above about 60%
APOBEC3G confirm: confirmation of human APOBEC3G DNA deaminase inhibitors. shares compounds with APOBEC3G inh. recombinant A3G ssDNA deaminase, UDG/FAM-TAMRA fluorescence. inhibition, % at 20 µM. 72% of 890 active. AID 493152;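 active = inhibition reaching a set limit in any replicate at 20 µM, the limit being 80% of the first screen's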
UDG ctr A3G: inhibits E. coli UDG, flagging false APOBEC3G inhibitors; shares compounds with APOBEC3G inh; UDG counterscreen, FAM/TAMRA oligo fluorescence; inhibition, % at 20 µM; 710 tested, under 10 active;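 active = compounds giving 40% or more inhibition at 20 µM in any one of the three replicates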;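 note: plate controls were DMSO wells with UDG and oligo for no effect and DMSO wells lacking both for full effect; inhibitors lower the FAM signal released by uracil excision and alkaline cleavage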
An asterisk follows results filed as active; . = not tested or not shown.

SMILES	APOBEC3G inh	pCIP destab	TbMetRS inhib	APOBEC3A inh	PHOSPHO1 inh	APOBEC3G confirm	UDG ctr A3G
CCOC(=O)c1c(NC(C)=O)sc2c1CCN(Cc1ccccc1)C2	-13.3	-1.4	-0.4	-6.8	20.2	.	.
O=C(CSc1ccc2nnc(-c3ccccn3)n2n1)Nc1ccccc1F	-4.0	-11.7	0.3	-3.1	22.2	.	.
CC(C)(CS(=O)(=O)[O-])NC(=O)CC[N+](C)(C)CCO	88.3*	7.5	-0.1	9.2	11.1	94.0*	.
CCC(CC)c1nnc(NC(=O)CCNC(=O)c2ccccc2Cl)s1	-5.7	-10.8	0.6	-8.6	27.1	.	.
CCOC(=O)c1c(NC(C)=O)sc2c1CCC(C=O)=C2Sc1ccccc1	41.3*	-4.1	-1.6	-3.9	90.9*	1.8	3.0
Cc1ccc(NNC(=O)c2ccno2)cc1C	42.3*	-12.3	-0.5	-3.9	21.4	39.1*	-3.0
S=c1cnc2ccccc2[nH]1	62.0*	6.1	-0.1	-4.6	-55.1	84.1*	3.0
CC1(C)Cc2ccccc2-c2n[nH]c(=S)n21	56.1*	-1.4	0.0	-7.7	95.8*	90.2*	-4.4
COc1ccc(OCC(=O)Nc2nc3ccccc3[nH]2)cc1	-5.5	4.2	0.3	-1.4	-16.3	.	.
CC(C)CCCC(C)CCOC(=O)CN1CCCC1 (stereo not given)	-3.1	9.3	-0.3	0.3	33.1	.	.
COc1cc2c(CCNC(C)=O)c[nH]c2cc1O	-2.2	.	-0.1	2.2	.	.	.
O=S(=O)(Nc1ccccc1F)c1cccc(NC(=S)NCCN2CCOCC2)c1	71.0*	.	-0.3	-2.2	.	80.4*	-5.2
CCn1c(CSc2nc3ccccc3[nH]2)n[nH]c1=S	46.4*	-4.4	-0.4	1.5	44.8	54.5*	-2.2
COc1ccc(N(C(C)C(=O)Nc2ccc(S(=O)(=O)N3CCCCC3)cc2)S(C)(=O)=O)cc1 (stereo not given)	-1.5	-13.4	-0.9	1.7	14.2	.	.
CC1CC(CCC(=O)NC(=S)Nc2ccc(Cl)cn2)C(=O)O1 (stereo not given)	-6.8	-3.5	-0.6	-3.1	14.8	.	.
CCCn1cc(SCC(=O)Nc2ccc3c(c2)OCO3)c2ccccc21	-7.9	-12.1	0.3	-8.0	-30.2	.	.
CC(=O)NCCC(=O)Nc1nc(-c2c[nH]c3ccccc23)cs1	78.8*	-5.2	0.2	-4.2	30.7	-4.8	0.8
COc1cccc(/C=N/n2c(-c3cc(C)[nH]n3)n[nH]c2=S)c1O	52.7*	2.2	-0.9	-3.6	-18.7	84.8*	5.9
COc1ccc(OC)c(NC(=O)CSc2nnc(CNC(=O)c3cc(OC)c(OC)c(OC)c3)o2)c1	-1.1	7.1	-0.1	-2.1	-9.6	.	.
Cc1ccc(N2C(=O)[C@@H]3C(c4cccnc4)=NO[C@@H]3C2=O)cc1	56.6*	-34.2	-0.3	-1.4	37.1	0.9	-3.1
O=C(/C=C/c1cc[n+](CC(=O)c2ccc3cccc4c3c2CC4)cc1)c1ccc2cccc3c2c1CC3	54.5*	-21.0	1.6	18.9	-98.4	54.8*	.
CCOC(=O)c1sc(N)c(C(=O)Nc2ccccc2OC)c1C	51.1*	-4.4	-0.9	-0.6	-71.2	67.3*	-3.1
COc1ccc(C)cc1S(=O)(=O)Nc1ccc2c(c1)N(C(C)=O)CCC2	-7.3	.	-0.4	-0.1	.	.	.
CN(CC(=O)NC1CCCCCCC1)S(=O)(=O)c1cnc[nH]1	-8.9	-5.9	-0.9	-1.4	-18.8	.	.
COc1ccc(NS(=O)(=O)c2ccc(C)c(C(=O)NCc3ccccc3CN3CCCC3)c2)cc1	.	.	-0.2	.	.	.	.
SMILES	APOBEC3G inh	pCIP destab	TbMetRS inhib	APOBEC3A inh	PHOSPHO1 inh	APOBEC3G confirm	UDG ctr A3G
COC(=O)Nc1ccc(S(=O)(=O)N2CCCCC2C(=O)NCc2ccco2)cc1 (stereo not given)	63.2*	-8.3	-0.5	0.6	-7.4	1.9	.
O=S(=O)(Cc1ccccc1)N=Nc1c(O)[nH]c2ccc(Br)cc12	50.9*	-3.6	1.0	-0.9	65.4*	68.0*	-2.5
C=C(C)C(=O)Nc1cccc(C2=NOC3(C2)C[C@H](C(N)=O)N(C(=O)c2ccccc2C(=O)c2ccccc2)C3)c1 (stereo not given in full)	82.9*	-6.9	-0.5	18.7	48.5	87.7*	0.4
CC(=O)Oc1ccc(N2C(=O)C3C(C2=O)C2(C)C=CC3(C)O2)cc1 (stereo not given)	46.7*	-5.8	.	0.4	-9.6	48.7*	.
NC(=NCCc1ccccc1)NS(=O)(=O)c1ccccc1	0.5	-2.7	0.9	5.5	18.3	.	.
CCc1c(C)[nH]c2ccc(OC)cc2c1=S	44.0*	-8.5	-0.4	-4.1	-43.1	7.5	-1.9
Cc1ccc(C)c(C(=O)OCC(=O)Nc2cccc(S(=O)(=O)NC3=NCCCCC3)c2)c1	-10.7	5.4	0.1	-0.5	0.6	.	.
CC(=O)c1sc2nsc(SCCN3CCOCC3)c2c1N	62.4*	-11.4	0.3	-1.5	85.9*	59.1*	0.3
CCOc1cccc2cc(C(=O)NCc3ccccc3Cl)c(=O)oc12	20.0	10.4	-0.4	-6.4	25.3	.	.
Cc1cc(O)c(/C=N/Nc2ccccc2Cl)c(=O)o1	46.7*	2.6	0.1	-2.1	-92.6	2.6	-1.7
CS(=O)(=O)N(Cc1ccccc1)c1ccc(C(=O)N2CCN(c3cccc(Cl)c3)CC2)cc1	-1.8	2.1	0.1	0.4	-15.3	.	.
O=C(O)CCC(=O)c1ccc(C2CCCCCC2)cc1	.	.	-0.4	.	.	.	.
COc1ccc(CC(=S)N2CCOCC2)cc1	44.7*	-9.0	-1.0	2.3	72.8*	41.5*	-2.4
CC(C)(C)NCC(O)COc1ccccc1C1CCCC1 (stereo not given)	3.8	.	-1.2	3.9	.	.	.
Cc1nc(-c2ccccc2)sc1-c1n[nH]c(=S)n1C	43.2*	-6.4	-1.1	-6.3	28.7	76.1*	-3.4
COc1ccccc1NS(=O)(=O)c1ccc(O)cc1	81.2*	-1.0	0.4	1.1	3.9	2.8	.
c1coc(CN2CNc3nc4ccccc4n3C2)c1	-6.4	0.2	-0.1	-0.5	19.5	.	.
Cc1ccc(N2CSC3=C(C#N)C(c4cccs4)CC(=O)N3C2)cc1 (stereo not given)	45.2*	-8.8	0.2	13.1	57.2	58.5*	-2.5
Cc1nn(C(C)(C)C)c(OC(=O)C2CCCC2)c1S(=O)(=O)c1ccccc1	.	-6.9	-0.6	.	36.9	.	.
O=C(COC(=O)c1ccc(O)cc1)Nc1cccc(S(=O)(=O)NC2=NCCCCC2)c1	2.3	-9.2	-0.4	-4.6	11.9	.	.
Cc1onc(C(=O)Nc2cccnc2Cl)c1[N+](=O)[O-]	-6.4	2.0	-0.2	-2.4	17.9	.	.
c1ccc(-c2ccc(-c3nccc4ccccc34)[nH]2)cc1	.	-14.4	.	.	7.4	.	.
c1ccc(OCc2nnc3sc(-c4cccs4)nn23)cc1	67.3*	3.7	-0.3	3.6	60.8*	34.2*	-36.1
Cc1cc(-c2n[nH]c(=S)n2/N=C/c2ccc(C)s2)n[nH]1	54.9*	2.1	0.4	5.2	48.6	72.2*	-3.2

Compound activity (PubChem)
